Key:
Assay type in all cases: functional
[1] = test system: CCRF-CEM; test: Growth inhibition of human CCRF-CEM cells; conditions: for CC50: read-out: pLC50 (the source's name) (converted); for TGI: read-out: pTGI (converted)
[2] = test system: OVCAR-4; test: Growth inhibition of human OVCAR4 cells; conditions: for CC50: read-out: pLC50 (the source's name) (converted); for TGI: read-out: pTGI (converted)
[3] = test system: MDA-MB-231; test: Growth inhibition of human MDA-MB-231 cells; conditions: for TGI: read-out: pTGI (converted)
[4] = test system: T47D; test: Growth inhibition of human T47D cells; conditions: for CC50: read-out: pLC50 (the source's name) (converted)
[5] = test system: COLO 205; test: Growth inhibition of human COLO205 cells; conditions: for TGI: read-out: pTGI (converted)
[6] = test system: SNB-19; test: Growth inhibition of human SNB19 cells
[7] = test system: K562; test: Growth inhibition of human K562 cells; conditions: for CC50: read-out: pLC50 (the source's name) (converted); for TGI: read-out: pTGI (converted)
[8] = Growth inhibition of human Hs 578T cells
[9] = test system: NCI-H23; test: Growth inhibition of human NCI-H23 cells; conditions: for TGI: read-out: pTGI (converted)
[10] = test system: Malme-3M; test: Growth inhibition of human MALME-3M cells; conditions: for TGI: read-out: pTGI (converted)
[11] = test system: M14; test: Growth inhibition of human M14 cells; conditions: for CC50: read-out: pLC50 (the source's name) (converted); for TGI: read-out: pTGI (converted)
[12] = test system: MDA-MB-468; test: Growth inhibition of human MDA-MB-468 cells; conditions: for TGI: read-out: pTGI (converted)
[13] = test system: A549; test: Selectivity index, ratio of EC50 for human A549 cells to EC50 for SF295 cells
Method in brief: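 SF-295 cells were kept in RPMI 1640 and A549 in F-12, each with 10% FBS, pen-strep, amphotericin B and L-glutamine, at 37 °C and 5% CO2. Cells at 60% confluency were dosed for 44 h, then given 0.06 mg/mL MTT for 4 h (SF-295 in phenol-red-free RPMI). Acid/Triton/isopropanol stop was added overnight at 37 °C, and OD read at 540/650 nm. EC50 ratio is A549 over SF-295.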

[14] = test system: TK-10; test: Growth inhibition of human TK10 cells; conditions: for TGI: read-out: pTGI (converted)
[15] = test system: DU-145; test: Growth inhibition of human DU145 cells; conditions: for TGI: read-out: pTGI (converted)
[16] = test system: RXF 393; test: Growth inhibition of human RXF393 cells; conditions: for CC50: read-out: pLC50 (the source's name) (converted); for TGI: read-out: pTGI (converted)
[17] = test system: HOP-92; test: Growth inhibition of human HOP92 cells; conditions: for TGI: read-out: pTGI (converted)
[18] = test system: UACC-62; test: Growth inhibition of human UACC62 cells; conditions: for CC50: read-out: pLC50 (the source's name) (converted); for TGI: read-out: pTGI (converted)
[19] = test system: SW-620; test: Growth inhibition of human SW620 cells
[20] = test system: UO-31; test: Growth inhibition of human UO31 cells; conditions: for CC50: read-out: pLC50 (the source's name) (converted); for TGI: read-out: pTGI (converted)
[21] = test system: SK-MEL-28; test: Growth inhibition of human SK-MEL-28 cells
[22] = test system: OVCAR-8; test: Growth inhibition of human OVCAR8 cells
[23] = read-out: pLC50 (the source's name) (converted)

## COc1cc(/C=C/c2cc(O)c(CCC(C)C)c(O)c2)cc2c1O[C@]1(C)CC[C@@H](O)C(C)(C)[C@H]1C2
[1]
  GI50: 0.148 µM
  CC50: > 100 µM
  TGI: 18.6 µM
[2]
  GI50: 1.41 µM
  CC50: > 100 µM
  TGI: 38 µM
[3]
  GI50: 1.74 µM
  LC50: 39.8 µM
  TGI: 11 µM
[4]
  GI50: 2.04 µM
  CC50: > 100 µM
[5]
  GI50: 0.891 µM
  LC50: > 100 µM
  TGI: 12.3 µM
[6]
  GI50: 0.372 µM
[7]
  GI50: 1.17 µM
  CC50: > 100 µM
  TGI: > 100 µM
[8]
  GI50: 0.0309 µM
[8]; [23]
  CC50: > 100 µM
[8]; read-out: pTGI (converted)
  TGI: 0.166 µM
[9]
  GI50: 1.29 µM
  LC50: 81.3 µM
  TGI: 19.5 µM
[10]
  GI50: 1.41 µM
  LC50: 63.1 µM
  TGI: 12.3 µM
[11]
  GI50: 0.245 µM
  CC50: 30.9 µM
  TGI: 0.24 µM
[12]
  GI50: 0.851 µM
  LC50: 57.5 µM
  TGI: 4.37 µM
[13]
  Ratio EC50: 10
[14]
  GI50: 6.31 µM
  LC50: 74.1 µM
  TGI: 25.1 µM
[15]
  GI50: 0.24 µM
  LC50: 37.2 µM
  TGI: 14.1 µM
[16]
  GI50: 0.01 µM
  CC50: 8.32 µM
  TGI: 0.0891 µM
[17]
  GI50: 1.51 µM
  LC50: > 100 µM
  TGI: 24 µM
[18]
  GI50: 0.195 µM
  CC50: 32.4 µM
  TGI: 7.08 µM
[19]
  GI50: 0.214 µM
[19]; [23]
  CC50: 14.8 µM
[19]; read-out: pTGI (converted)
  TGI: 2.34 µM
[20]
  GI50: 0.0468 µM
  CC50: 74.1 µM
  TGI: 2.4 µM
[21]
  GI50: 0.123 µM
[21]; [23]
  CC50: 37.2 µM
[21]; read-out: pTGI (converted)
  TGI: 11.2 µM

## COc1cc(CCc2cc(O)c(C/C=C(\C)CC/C=C(\C)CO)c(O)c2)cc2c1O[C@]1(C)CC[C@@H](O)C(C)(C)[C@H]1C2
[22]
  GI50: 8.32 µM
[22]; [23]
  CC50: > 100 µM
[22]; read-out: pTGI (converted)
  TGI: 64.6 µM
[1]
  GI50: 4.07 µM
  CC50: > 100 µM
  TGI: 45.7 µM
[2]
  GI50: 11.5 µM
  CC50: > 100 µM
  TGI: 45.7 µM
[3]
  GI50: 8.13 µM
  LC50: > 100 µM
  TGI: 38 µM
[4]
  GI50: 5.89 µM
  CC50: > 100 µM
[4]; read-out: pTGI (converted)
  TGI: 35.5 µM
[5]
  GI50: 10.7 µM
  LC50: 67.6 µM
  TGI: 26.9 µM
[6]
  GI50: 4.17 µM
  LC50: 49 µM
[6]; read-out: pTGI (converted)
  TGI: 18.2 µM
[7]
  GI50: 3.09 µM
  CC50: 64.6 µM
  TGI: 12.9 µM
[9]
  GI50: 6.92 µM
  LC50: 85.1 µM
  TGI: 25.7 µM
[10]
  GI50: 6.31 µM
  LC50: > 100 µM
  TGI: 38 µM
[11]
  GI50: 6.03 µM
  CC50: 83.2 µM
  TGI: 23.4 µM
[12]
  GI50: 5.89 µM
  LC50: > 100 µM
  TGI: 50.1 µM
[14]
  GI50: 13.2 µM
  LC50: > 100 µM
  TGI: 67.6 µM
[15]
  GI50: 6.46 µM
  LC50: > 100 µM
  TGI: 28.2 µM
[16]
  GI50: 0.363 µM
  CC50: > 100 µM
  TGI: 1.38 µM
[17]
  GI50: 7.41 µM
  LC50: > 100 µM
  TGI: 47.9 µM
[18]
  GI50: 4.79 µM
  CC50: 81.3 µM
  TGI: 20.9 µM
[20]
  GI50: 3.47 µM
  CC50: > 100 µM
  TGI: 20 µM

— ChEMBL document CHEMBL1156920, “Structural analogues of schweinfurthin F: probing the steric, electronic, and hydrophobic properties of the D-ring substructure” (Bioorg Med Chem, 2010)
